Assay outcomes (PubChem BioAssay)
Only some compounds are listed: those with a hit (about 1.9% of all), similar ones and a draw of the others.
MBD2 DNA inh – MBD2-methylated oligo binding inhibition; Q9UBB5; TR-FRET, MBD2 binding to methylated oligonucleotide; inhibition, % at 4.4 µM; actives 0.31% (n = 370,000); AID 686964; in the data active = inhibition above about 13%
CASP6 VEID inh – caspase-6 (human) enzyme inhibition; P55212; purified caspase-6, Z-VEID-R110 cleavage fluorescence; inhibition, % at 12.5 µM; actives 0.53% (n = 350,000); AID 686996;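 active = mean inhibition across replicates at least about 35%, with every replicate also reaching that limit, limit read from the data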;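 note: 0% = median of neutral control wells and 100% = no fluorescence left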
NSD2 inh – blocks human histone methyltransferase NSD2. inhibition, % at 12.5 µM. NSD2 peptide methylation, AlphaScreen, 120 min. actives 0.54% (n = 310,000). O96028; in the data active = inhibition above about 50%
LEDGF integ inh – blocks HIV-1 LEDGF/p75-dependent DNA integration. TR-FRET IN-LEDGF/p75 DNA integration, Eu/Cy5. inhibition, % at 3.7 µM. actives 0.64% (n = 370,000);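 active = inhibition above the screen-wide mean plus 3 SD, cut at about 13% in these data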;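 note: signal is the Cy5 over europium emission ratio at 671 and 618 nm; 0% = plate median of compound wells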
UHRF1 binding – UHRF1 methyl-DNA binding inhibition. UHRF1 binding to methylated oligo, TR-FRET. inhibition, % at 4.4 µM. actives 0.75% (n = 370,000). AID 687016;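 note: UHRF1 SRA domain binding a hemimethylated CpG hairpin DNA probe; 0% = median of test compound wells and 100% = reference inhibitor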
Target sequence (Q96T88 whole entry, looked up, the tested form may be a part): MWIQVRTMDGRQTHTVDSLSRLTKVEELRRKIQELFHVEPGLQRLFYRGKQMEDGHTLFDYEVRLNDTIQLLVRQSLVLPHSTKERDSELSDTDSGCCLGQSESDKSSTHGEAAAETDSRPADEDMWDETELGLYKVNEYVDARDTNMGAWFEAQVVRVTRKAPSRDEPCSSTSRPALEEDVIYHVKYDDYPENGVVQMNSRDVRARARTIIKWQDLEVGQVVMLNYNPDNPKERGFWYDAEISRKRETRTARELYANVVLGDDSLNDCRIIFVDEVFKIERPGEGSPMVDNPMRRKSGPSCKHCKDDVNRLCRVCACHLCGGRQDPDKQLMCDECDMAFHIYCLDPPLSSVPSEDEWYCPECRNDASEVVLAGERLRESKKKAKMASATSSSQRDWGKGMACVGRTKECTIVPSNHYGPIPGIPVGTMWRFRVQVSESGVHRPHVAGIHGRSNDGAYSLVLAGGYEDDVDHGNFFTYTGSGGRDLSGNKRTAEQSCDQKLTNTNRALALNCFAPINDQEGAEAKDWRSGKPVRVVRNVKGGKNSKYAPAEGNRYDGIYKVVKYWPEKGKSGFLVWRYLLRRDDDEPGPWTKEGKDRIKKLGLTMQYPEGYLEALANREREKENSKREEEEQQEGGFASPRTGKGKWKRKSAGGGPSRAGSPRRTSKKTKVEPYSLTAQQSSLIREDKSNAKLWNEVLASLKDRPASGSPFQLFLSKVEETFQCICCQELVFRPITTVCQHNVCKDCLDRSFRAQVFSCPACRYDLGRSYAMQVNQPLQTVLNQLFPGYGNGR
TDP2 inh – TDP2 (human) inhibition, absorbance primary screen | O95551 | recombinant TDP2, T5PNP hydrolysis, p-nitrophenol absorbance 415 nm | inhibition, % at 12.8 µM | actives 0.34% (n = 370,000) | AID 720702;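 active = inhibition above the mean of all tested compounds plus 3 SD, set per campaign, cut at about 25% in these data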;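 note: 0% = DMSO with enzyme and 100% = buffer with substrate but no TDP2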
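System: recombinant human TDP2 / Amount: 120 nM TDP2 per well / Also added: 5 mM T5PNP chromogenic substrate / Doses: 12.8 µM single point, 1% DMSO / Incubation: 2 h at 37 °C / Detection: p-Nitrophenol epi absorbance / Evaluation: % inhibition relative to enzyme-containing and enzyme-free wells / Repeats: singlicate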
UHRF1 DNA bind – inhibits human UHRF1 binding to methylated oligonucleotide, MBD2 counter-screen | shares compounds with MBD2 DNA inh | TR-FRET | inhibition, % at 4.4 µM | actives 25% (n = 1,000);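 note: UHRF1 SRA domain binding a labeled hemimethylated CpG hairpin DNA; 0% = vehicle only and 100% = reference inhibitor with vehicle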
MBD2 DBD conf – confirmation of human MBD2-DBD methylated oligonucleotide binding inhibitors; TR-FRET MBD2-DBD binding to methylated oligonucleotide; shares compounds with MBD2 DNA inh; inhibition, % at 4.4 µM; actives 26% (n = 1,000); AID 720531; in the data active = inhibition above about 14%
TDP2 inh conf – confirmation of human TDP2 inhibitors. shares compounds with TDP2 inh. recombinant human TDP2, absorbance read-out. inhibition, % at 12.8 µM. actives 22% (n = 1,100). AID 743263; in the data active = inhibition above about 25%;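 note: 0% = vehicle with enzyme and 100% = no enzyme buffer only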
IN multimer act – activates HIV-1 integrase multimerization in LEDGF counter-screen; shares compounds with LEDGF integ inh; activation, % at 7.7 µM; actives 17% (n = 2,000); TR-FRET HIV-1 integrase multimerization, biochemical; in the data active = activation above about 8.9%
TR-FRET interf – TR-FRET optical interference, LEDGF/p75 integration counter-screen; shares compounds with LEDGF integ inh; TR-FRET optical interference counterscreen, HIV-1 IN multimerization; inhibition, % at 7.7 µM; 2,000 tested, under 10 active; AID 1053135;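 active = inhibition above the mean over all tested compounds plus 3 SD, which no compound reached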;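 note: 0% = integrase with antibodies and DMSO and 100% = antibodies without integrase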
LEDGF integ conf – confirmation of HIV-1 LEDGF/p75-dependent integration inhibitors | shares compounds with LEDGF integ inh | AID 1053136 | actives 36% (n = 2,000) | inhibition, % at 3.7 µM | TR-FRET LEDGF/p75-dependent HIV-1 integration, biochemical; in the data active = inhibition above about 14%
Alpha artifact – AlphaScreen assay artifact in NSD2 counter-screen; actives 9.4% (n = 1,500); AID 1053174; shares compounds with NSD2 inh; AlphaScreen artifact counterscreen, preloaded methylated H4 peptide; AC35, µM (titrated, usually from 10 µM), for inactives: at the top dose activity change, negative = signal loss; call rule not given here
* hit, by the source's call. Cut-off read from the data, not from the text of the source, unless noted: active = inhibition above about 21%; inactive = the rest.

For O=c1c2ccccc2nc(/C=C/c2ccccc2O)n1-c1ccccc1O the results were MBD2 DNA inh -1, CASP6 VEID inh 8, NSD2 inh 3, LEDGF integ inh 0, UHRF1 binding -4, TDP2 inh 30* and TDP2 inh conf 4.
For Cc1ccc(C2(O)CN3CCC2CC3)cc1 (stereo not given) the results were MBD2 DNA inh 1, CASP6 VEID inh 1, NSD2 inh -1, LEDGF integ inh 3, UHRF1 binding -2 and TDP2 inh 2.
`COc1cc(/C=C2\C(=O)NC(=O)N(c3ccccc3)C2=O)c([N+](=O)[O-])cc1OC` gave MBD2 DNA inh 1, CASP6 VEID inh 4, NSD2 inh -1, LEDGF integ inh 4, UHRF1 binding -9, TDP2 inh 25* and TDP2 inh conf 9.
`COC(=O)[C@H]1[C@H](CO)[C@H]2Cn3c(ccc(-c4cccc(OC)c4)c3=O)[C@@H]1N2C(=O)c1cnccn1` gave CASP6 VEID inh 2.
For Cc1ccc(N2C(=O)NC(=O)/C(=C\c3cc(C)n(-c4ccc(C(=O)O)cc4)c3C)C2=O)cc1 the results were MBD2 DNA inh 0, CASP6 VEID inh 12, NSD2 inh 15, LEDGF integ inh 2, UHRF1 binding -2 and TDP2 inh 6.
For CC1(C)CC(=O)C(C2(O)C(=O)NC(=O)NC2=O)=C(O)C1 the results were MBD2 DNA inh -5, LEDGF integ inh -1, UHRF1 binding -8, TDP2 inh 53* and TDP2 inh conf 50*.
`CC=Cc1ccc2n(c1=O)C[C@@H]1[C@@H](CO)[C@H](C(=O)OC)[C@H]2N1S(=O)(=O)c1cccc(C)c1` (mixture of isomers) gave CASP6 VEID inh 2.
For COc1ccccc1CN1[C@H](CO)[C@@H](c2ccccc2)C12CN(C(=O)Cc1ccccc1)C2 the results were CASP6 VEID inh 1.
For C/C=C/c1ccc(C2[C@@H]3CN(C(=O)C4CCOCC4)C[C@H]2N3)cc1 (stereo not given in full) the results were CASP6 VEID inh 2.
CC=Cc1ccc2n(c1=O)C[C@@H]1[C@@H](CO)[C@H](C(=O)O)[C@H]2N1S(=O)(=O)c1ccccc1C (mixture of isomers) was read as CASP6 VEID inh -1.
Screening O=C1C(=O)c2ccccc2-c2ccccc21 returned MBD2 DNA inh 11, CASP6 VEID inh 54*, LEDGF integ inh -54, UHRF1 binding -10, TDP2 inh 68* and TDP2 inh conf 90*.
`O=C1NC(=O)N(Cc2ccco2)C(=O)/C1=C/C=C/c1ccco1` gave MBD2 DNA inh 74*, CASP6 VEID inh 88*, LEDGF integ inh 92*, UHRF1 binding 100*, TDP2 inh 1, UHRF1 DNA bind 55*, MBD2 DBD conf 30*, IN multimer act 7, TR-FRET interf -24 and LEDGF integ conf 56*.
Screening NC(=O)c1ccc(N=Cc2c(O)n(Cc3ccco3)c(=O)[nH]c2=O)cc1 returned MBD2 DNA inh 23*, CASP6 VEID inh 12, NSD2 inh 0, LEDGF integ inh 57*, UHRF1 binding 60*, TDP2 inh 11, UHRF1 DNA bind 18, MBD2 DBD conf 22*, IN multimer act 12*, TR-FRET interf -60 and LEDGF integ conf 50*.
Screening CN(C)C1C(=O)C(C(N)=O)=C(O)C2(O)C(=O)C3=C(O)c4c(O)cccc4C(C)(O)C3C(O)C12 (stereo not given) returned MBD2 DNA inh 31*, CASP6 VEID inh 53*, LEDGF integ inh 53*, UHRF1 binding 71*, TDP2 inh 11, UHRF1 DNA bind 9, MBD2 DBD conf 13, IN multimer act 21*, TR-FRET interf -73 and LEDGF integ conf 23*.
Screening CCCNC1=C(C)C(=O)C2=C(C1=O)C(COC(N)=O)[C@]1(OC)C3NC3CN21 (stereo not given in full) returned MBD2 DNA inh 18*, CASP6 VEID inh 17, NSD2 inh 5, LEDGF integ inh 53*, UHRF1 binding 60*, TDP2 inh -1, UHRF1 DNA bind 2, MBD2 DBD conf 0, IN multimer act 19*, TR-FRET interf -67 and LEDGF integ conf 63*.
For C=CCN1C(=O)NC(=O)/C(=C/C=C/c2ccccc2)C1=O the results were MBD2 DNA inh -2, CASP6 VEID inh 1, LEDGF integ inh -4, UHRF1 binding -2 and TDP2 inh 4.
For CNc1ccc2oc(C[C@H]3O[C@@]4(CC[C@H]3C)O[C@H]([C@H](C)C(=O)c3ccc[nH]3)[C@H](C)C[C@H]4C)nc2c1C(=O)O the results were MBD2 DNA inh -4, CASP6 VEID inh 7, LEDGF integ inh 11, UHRF1 binding -5, TDP2 inh 29* and TDP2 inh conf -6.
Screening O=C(O)[C@@H]1[C@@H](CO)[C@@H]2Cn3c(ccc(-c4ccccc4)c3=O)[C@H]1N2C(=O)C1CCCCC1 returned CASP6 VEID inh 2.
For Cc1ccc(OC(=O)N(C)C[C@@H]2OCc3ccccc3-c3c(n(C)c4ccccc34)C(=O)N([C@@H](C)CO)C[C@H]2C)cc1 the results were CASP6 VEID inh 1.
`Cc1cc(/C=C2\C(=O)NC(=O)N(Cc3ccccc3)C2=O)c(C)n1-c1ccc(Cl)c(C(=O)O)c1` gave MBD2 DNA inh 37*, CASP6 VEID inh 66*, NSD2 inh 137*, LEDGF integ inh 43*, UHRF1 binding 92*, TDP2 inh 10, UHRF1 DNA bind 72*, MBD2 DBD conf 29*, IN multimer act 5, TR-FRET interf -25, LEDGF integ conf 44* and Alpha artifact -11%.
